The source made the active and inactive calls. The calls are words filed in the database; no cut-off is given here.
Experiments:
Lipid bilayer [1] = assay: Binding affinity to phosphatidylcholine/phosphatidylethanolamine/phosphatidylinositol/ergosterol large unilamellar vesicle assessed as induction of calcein leakage at 2 to 32 uM after 15 mins by spectrofluorophotometric method
Summary of the method: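 Large unilamellar vesicles were made from PG/CL/PE (2:1:7), PC/PE/PI/ergosterol (5:4:1:2) or PC/cholesterol (10:1), loaded with 70 mM calcein in Tris/NaCl/EDTA buffer at pH 7.4, frozen and thawed 20 times, and extruded through 100 nm filters. Free dye was removed by gel filtration, and peptide-induced calcein release was measured.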

Escherichia coli [2] = assay: Disruption of cytoplasmic membrane electrical potential in Escherichia coli ATCC 25922 at MBC after 800 secs by DiSC3-5 dye-based fluorescence spectrophotometric method; assay type: functional, organism-based
Candida albicans [3] = assay: Disruption of cytoplasmic membrane electrical potential in Candida albicans cgmcc 2.2086 at MFC after 800 secs by DiSC3-5 dye-based fluorescence spectrophotometric method; assay type: functional, organism-based
Summary of the method: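 Cells were loaded with the membrane potential-sensitive dye DiSC3-5, and its release on peptide treatment (various concentrations, including 1× MBC/MFC) was monitored as increasing fluorescence over 800 s.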

Escherichia coli [4] = assay: Antibacterial activity against Escherichia coli ATCC 25922 after 18 hrs in presence of 50% human heat-inactivated serum by broth dilution method; assay type: functional; settings: ATCC 25922, 18 h
Escherichia coli [5] = assay: Bactericidal activity against Escherichia coli ATCC 25922 at MBC after 5 hrs by time-kill assay; assay type: functional
Summary of the method: (§1)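 Time-kill: E. coli ATCC 25922 or C. albicans cgmcc 2.2086 was exposed to peptide at 1× MBC/MFC. At intervals, aliquots were diluted and spread on MHA (bacteria, counted after 24 h at 37 °C) or YPDA (yeast, counted after 48 h at 28 °C). Values are means of three independent assays.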

Candida albicans [6] = assay: Fungicidal activity against Candida albicans cgmcc 2.2086 at MFC after 5 hrs by time-kill assay; assay type: functional; summary of the method: as §1
Escherichia coli [7] = assay: Induction of cell wall permeabilization in Escherichia coli ATCC 25922 assessed as increase in NPN uptake at 2 uM by fluorescence spectrophotometric method relative to control; assay type: functional
Summary of the method: (§2)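 Log-phase E. coli ATCC 25922 or C. albicans cgmcc 2.2086 at OD600 0.2 in 5 mM HEPES pH 7.4 with 5 mM glucose was preloaded 30 min with 10 μM NPN, then peptide was added. Fluorescence (ex 350, em 420 nm) was followed until it plateaued and converted to % uptake against a 100% reference. Run in triplicate.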

Candida albicans [8] = assay: Induction of cell wall permeabilization in Candida albicans cgmcc 2.2086 assessed as increase in NPN uptake at 2 uM by fluorescence spectrophotometric method relative to control; assay type: functional; summary of the method: as §2
Lipid bilayer [9] = assay: Binding affinity to phosphatidylglycerol/cardiolipin/phosphatidylethanolamine large unilamellar vesicle assessed as induction of calcein leakage after 15 mins by spectrofluorophotometric method
Summary of the method: (§3)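 Compositions were PG/CL/PE 2:1:7 w/w/w (E. coli membrane mimic; lines 4,5) and PC/PE/PI/ergosterol 5:4:1:2 w/w/w/w (fungal membrane mimic; lines 2,3). Lipids underwent 20 freeze–thaw cycles and were extruded through 100 nm filters; free calcein was removed by gel filtration.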

Lipid bilayer [10] = assay: Binding affinity to phosphatidylcholine/phosphatidylethanolamine/phosphatidylinositol/ergosterol large unilamellar vesicle assessed as induction of calcein leakage after 15 mins by spectrofluorophotometric method; summary of the method: as §3
Lipid bilayer [11] = assay: Binding affinity to phosphatidylcholine/phosphatidylethanolamine/phosphatidylinositol/ergosterol large unilamellar vesicle assessed as induction of calcein leakage at 32 uM after 15 mins by spectrofluorophotometric method relative to control; summary of the method: as §3
Escherichia coli [12] = assay: Induction of membrane damage in Escherichia coli ATCC 25922 assessed as appearance of roughened and broken membrane at MBC after 1 hr by scanning electron microscopy; assay type: functional, organism-based
Summary of the method: (§4)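 E. coli ATCC 25922 was treated at 1× MBC and C. albicans cgmcc 2.2086 at 1× MFC, each for 1 h. Untreated control cells were processed in parallel without peptide. Surface morphology was imaged by AFM and SEM, and ultrastructure by TEM.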

Candida albicans [13] = assay: Induction of membrane damage in Candida albicans cgmcc 2.2086 assessed as intracellular content leakage at MFC after 1 hr by scanning electron microscopy; assay type: functional, organism-based
Summary of the method: (§5)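 E. coli ATCC 25922 or C. albicans cgmcc 2.2086 were treated with peptide at 1× MBC/MFC for 1 h alongside peptide-free controls, then imaged by AFM, SEM or TEM for membrane and ultrastructural changes.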

Candida albicans [14] = assay: Induction of membrane damage in Candida albicans cgmcc 2.2086 assessed as membrane deformation at MFC after 1 hr by atomic force microscopy; assay type: functional, organism-based; summary of the method: as §4
Candida albicans [15] = assay: Induction of membrane damage in Candida albicans cgmcc 2.2086 assessed as empty regions formation of cytoplasm at MFC after 1 hr by transmission electron microscopy; assay type: functional, organism-based; summary of the method: as §5
Escherichia coli [16] = assay: Induction of reactive oxygen species generation in Escherichia coli ATCC 25922 at 0.5 to 4 uM after 1 hr by DCFH-DA dye-based spectrofluorophotometric method; assay type: functional, organism-based
Summary of the method: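 E. coli ATCC 25922 and C. albicans cgmcc 2.2086 cells were exposed to a range of peptide concentrations up to 32 μM. ROS levels were read by fluorescence and expressed relative to untreated cells. Values are mean ± SEM of three independent experiments.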

Escherichia coli [17] = assay: Induction of reactive oxygen species generation in Escherichia coli ATCC 25922 at 32 uM after 1 hr by DCFH-DA dye-based spectrofluorophotometric method relative to control; assay type: functional
Summary of the method: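 Intracellular ROS in peptide-treated cells were compared with untreated cells; values are mean ± SEM of three independent experiments.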

Lipopolysaccharide (LPS) [18] = assay: Displacement of BODIPY-TR-cadaverine from Escherichia coli O111:B4 LPS at 4 uM after 1 hr by spectrofluorophotometric method relative to control
Summary of the method: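 Fluorescence-based displacement assay: peptide displaces BODIPY-TR-cadaverine from LPS; polymyxin B served as the LPS-binding reference.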

Lipopolysaccharide (LPS) [19] = assay: Binding affinity to Escherichia coli O111:B4 LPS by SPR spectroscopy
Summary of the method: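 Surface plasmon resonance with the peptide immobilized and LPS flowed over it at 3.125−25 μg/mL; binding recorded in response units (RU).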

RAW264.7 [20] = assay: Induction of endotoxin-neutralization in mouse RAW264.7 cells assessed as inhibition of LPS-induced nitric oxide production after 18 hrs by Griess assay; assay type: functional, cell-based
Summary of the method: (§6)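 RAW 264.7 cells were stimulated with 50 ng/mL LPS with or without peptide at various concentrations. TNF-α in supernatants was measured by ELISA and NO by Griess reagent. Mean ± SEM of three independent experiments, compared against LPS alone.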

RAW264.7 [21] = assay: Induction of endotoxin-neutralization in mouse RAW264.7 cells assessed as inhibition of LPS-induced nitric oxide production at 16 uM after 18 hrs by Griess assay relative to control; assay type: functional; settings: RAW264.7, 18 h; summary of the method: as §6
RAW264.7 [22] = assay: Immunostimulatory activity in mouse RAW264.7 cells assessed as induction of nitric oxide production by Griess assay; assay type: cell-based
Summary of the method: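 RAW 264.7 macrophages were exposed to peptide at various concentrations. TNF-α in culture supernatants was measured by ELISA and NO by Griess reagent. Values are means ± SEM of three independent experiments.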

CC[C@H](C)[C@H](NC(=O)CN)C(=O)NCC(=O)N[C@@H](C)C(=O)N[C@H](C(=O)N[C@@H](CC(C)C)C(=O)N[C@@H](CCCCN)C(=O)N[C@H](C(=O)N[C@@H](CC(C)C)C(=O)N[C@H](C(=O)N[C@H](C(=O)NCC(=O)N[C@@H](CC(C)C)C(=O)N1CCC[C@H]1C(=O)N[C@@H](C)C(=O)N[C@@H](CC(C)C)C(=O)N[C@H](C(=O)N[C@@H](CO)C(=O)N[C@@H](Cc1c[nH]c2ccccc12)C(=O)N[C@H](C(=O)N[C@@H](CCCCN)C(=O)N[C@@H](CCCNC(=N)N)C(=O)N[C@@H](CCCCN)C(=O)N[C@@H](CCCNC(=N)N)C(=O)N[C@@H](CCC(N)=O)C(=O)N[C@@H](CCC(N)=O)C(N)=O)[C@@H](C)CC)[C@@H](C)CC)[C@@H](C)O)[C@@H](C)O)C(C)C)C(C)C [MELITTIN]
Activity (Lipid bilayer [1]): Active
Activity (Escherichia coli [2]): Active
Activity (Candida albicans [3]): Active

H-RRIRIIIRIRR-NH2
MIC (Escherichia coli [4]): 8 µM
Activity (Escherichia coli [5]): >99.99%
Activity (Candida albicans [6]): >99.99%
Activity (Escherichia coli [7]): >70%
Activity (Candida albicans [8]): 20%
Activity (Lipid bilayer [9]): Dose-dependent effect
Activity (Lipid bilayer [10]): Dose-dependent effect
Activity (Lipid bilayer [11]): 62%
Activity (Escherichia coli [12]): Active
Activity (Candida albicans [13]): Active
Activity (Candida albicans [14]): Active
Activity (Candida albicans [15]): Active
Activity (Escherichia coli [16]): inactive
fold change (FC) (Escherichia coli [17]): 2
inhibition (Lipopolysaccharide (LPS) [18]): 68%
Activity (Lipopolysaccharide (LPS) [19]): Dose-dependent effect
inhibition (RAW264.7 [20]): Dose-dependent effect
inhibition at 16 µM (RAW264.7 [21]): 100%
Activity (RAW264.7 [22]): Non-Toxic

From ChEMBL document CHEMBL4177755, “Combating Drug-Resistant Fungi with Novel Imperfectly Amphipathic Palindromic Peptides” (J Med Chem, 2018)
